For assay [1], the system named is Rattus norvegicus. The assay can be described thus: Antiallergic activity in rat assessed as inhibition of egg albumin-induced passive cutaneous anaphylaxis at 100 mg/kg, iv treated for 30 secs followed by egg albumin-challenge measured after 30 mins relative to control. Type of assay: functional. The note with it: 0.5 h.
Assay [2] relates to Rattus norvegicus. The assay can be described thus: Antiallergic activity in rat assessed as inhibition of egg albumin-induced passive cutaneous anaphylaxis at 0.25 mg/kg, iv treated for 30 secs followed by egg albumin-challenge measured after 30 mins relative to control. Format: functional. The settings on record: 0.5 h.
Assay [3] relates to Rattus norvegicus. The assay can be described thus: Antiallergic activity in rat assessed as inhibition of egg albumin-induced passive cutaneous anaphylaxis at 25 mg/kg, po treated for 15 mins followed by egg albumin-challenge measured after 30 mins relative to control. Type of assay: functional. A digest of the protocol:
(§1)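 Oral PCA in rats: intradermal antiserum at four back sites (dose giving ~12×12 mm wheal), compound po 48 h later, 15 min before iv challenge with 0.5 mL saline containing 5 mg Evans blue plus 5 mg egg albumin; skin bluing read 30 min after challenge on two axes per wheal; six rats per dose versus ≥6 vehicle controls; percent inhibition from mean wheal size, one-sided t test.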

Assay [4] relates to Rattus norvegicus. Briefly: Antiallergic activity in rat assessed as inhibition of egg albumin-induced passive cutaneous anaphylaxis at 0.7 mg/kg, iv treated for 30 secs followed by egg albumin-challenge measured after 30 mins relative to control. Type of assay: functional. The note with it: 0.5 h.
Assay [5] in a line: Antiallergic activity in passively sensitized rhesus monkey lungs assessed as inhibition of antigen-induced slow reacting substance of anaphylaxis release at 5 x 10^-5 M relative to control. Format: functional, Macaca mulatta, Lung. The procedure, abridged: (§2)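 Passively sensitized fragmented lung from a young adult male rhesus monkey, challenged with IgE-antihuman IgE; histamine release measured fluorometrically and SRS-A estimated by guinea pig ileum bioassay; inhibition relative to control; replicates given as number of separate lung preparations.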

In assay [6] the test system is Lung. Briefly: Antiallergic activity in passively sensitized albino rat lungs assessed as inhibition of antigen-induced histamine release at 1 x 10^-8 M by fluorometric analysis relative to control. Type of assay: functional. A digest of the protocol:
(§3)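 Fragmented lung from adult male Charles River albino rats, passively sensitized, then antigen-challenged with compound present; released histamine measured fluorometrically; inhibition reported relative to control, with replicate count given as number of separate lung preparations.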

The nature of assay [7]: Antiallergic activity in passively sensitized rhesus monkey lungs assessed as inhibition of antigen-induced histamine release at 1 x 10^-4 M by fluorometric analysis relative to control. Format: functional, Macaca mulatta, Lung. A digest of the protocol: as §2
Assay [8] in a line: Antiallergic activity in passively sensitized rhesus monkey lungs assessed as inhibition of antigen-induced histamine release by fluorometric analysis. Format: functional, Macaca mulatta, Lung. A digest of the protocol:
as §2

Assay [9] is described as follows: Antiallergic activity in passively sensitized rhesus monkey lungs assessed as inhibition of antigen-induced slow reacting substance of anaphylaxis release at 1 x 10^-4 M relative to control. Format: functional, Macaca mulatta, Lung. The procedure, abridged:
as §2

The nature of assay [10]: Antiallergic activity in passively sensitized rhesus monkey lungs assessed as inhibition of antigen-induced slow reacting substance of anaphylaxis release at 1 x 10^-5 M relative to control. Format: functional, Macaca mulatta, Lung. The procedure, abridged: as §2
Assay [11] in a line: Antiallergic activity in passively sensitized rhesus monkey lungs assessed as inhibition of antigen-induced histamine release at 5 x 10^-5 M by fluorometric analysis relative to control. Format: functional, Macaca mulatta, Lung. The procedure, abridged:
as §2

Assay [12] can be described thus: Antiallergic activity in passively sensitized rhesus monkey lungs assessed as inhibition of antigen-induced slow reacting substance of anaphylaxis release at 1 x 10^-6 M relative to control. Type of assay: functional, Macaca mulatta, Lung. A digest of the protocol:
as §2

The subject of assay [13] is Rattus norvegicus. The assay can be described thus: Ratio of antiallergic activity in iv dosed rat to antiallergic activity in po dosed rat. Format: functional.
The subject of assay [14] is Lung. The assay can be described thus: Antiallergic activity in passively sensitized albino rat lungs assessed as inhibition of antigen-induced histamine release at 1 x 10^-7 M by fluorometric analysis relative to control. Type of assay: functional. The procedure, abridged: as §3
A short description of assay [15]: Antiallergic activity in passively sensitized rhesus monkey lungs assessed as inhibition of antigen-induced histamine release at 1 x 10^-6 M by fluorometric analysis relative to control. Type of assay: functional, Macaca mulatta, Lung. A digest of the protocol:
as §2

Assay [16] is described as follows: Antiallergic activity in passively sensitized rhesus monkey lungs assessed as inhibition of antigen-induced histamine release at 1 x 10^-5 M by fluorometric analysis relative to control. Type of assay: functional, Macaca mulatta, Lung. A digest of the protocol:
as §2

Assay [17] in a line: Antiallergic activity in passively sensitized rhesus monkey lungs assessed as inhibition of antigen-induced slow reacting substance of anaphylaxis release. Type of assay: functional, Macaca mulatta, Lung. The procedure, abridged:
as §2

In assay [18] the test system is Lung. The assay can be described thus: Antiallergic activity in passively sensitized albino rat lungs assessed as inhibition of antigen-induced histamine release at 1 x 10^-6 M by fluorometric analysis relative to control. Type of assay: functional. The procedure, abridged:
as §3

In assay [19] the test system is Lung. The assay can be described thus: Antiallergic activity in passively sensitized albino rat lungs assessed as inhibition of antigen-induced histamine release at 1 x 10^-5 M by fluorometric analysis relative to control. Type of assay: functional. The procedure, abridged: as §3
Assay [20] concerns Rattus norvegicus. The assay can be described thus: Antiallergic activity in po dosed rat assessed as inhibition of egg albumin-induced passive cutaneous anaphylaxis treated for 15 mins followed by egg albumin-challenge measured after 30 mins. Format: functional. The note with it: read-out: ID50 (the source's name). A digest of the protocol: as §1
For assay [21], the system named is Rattus norvegicus. Briefly: Antiallergic activity in rat assessed as inhibition of egg albumin-induced passive cutaneous anaphylaxis at 3.4 mg/kg, iv treated for 30 secs followed by egg albumin-challenge measured after 30 mins relative to control. The note with it: 0.5 h. Type of assay: functional.
The subject of assay [22] is Rattus norvegicus. Briefly: Antiallergic activity in rat assessed as inhibition of egg albumin-induced passive cutaneous anaphylaxis at 0.2 mg/kg, iv treated for 30 secs followed by egg albumin-challenge measured after 30 mins relative to control. Type of assay: functional. The settings on record: 0.5 h.
In assay [23] the test system is Lung. The assay can be described thus: Antiallergic activity in passively sensitized albino rat lungs assessed as inhibition of antigen-induced histamine release at 1 x 10^-9 M by fluorometric analysis relative to control. Format: functional. A digest of the protocol:
as §3

Assay [24] in a line: Antiallergic activity in passively sensitized rhesus monkey lungs assessed as inhibition of antigen-induced slow reacting substance of anaphylaxis release at 5 x 10^-6 M relative to control. Type of assay: functional, Macaca mulatta, Lung. The procedure, abridged: as §2
The nature of assay [25]: Antiallergic activity in passively sensitized rhesus monkey lungs assessed as inhibition of antigen-induced histamine release at 5 x 10^-6 M by fluorometric analysis relative to control. Format: functional, Macaca mulatta, Lung. A digest of the protocol: as §2
In assay [26] the test system is Rattus norvegicus. Briefly: Ratio of DSCG ID50 to compound ID50 for antiallergic activity in iv dosed rat. Type of assay: functional.
Assay [27] has as its system Rattus norvegicus. Briefly: Antiallergic activity in iv dosed rat assessed as inhibition of egg albumin-induced passive cutaneous anaphylaxis treated for 30 secs followed by egg albumin-challenge measured after 30 mins. Format: functional. The settings on record: 0.5 h, read-out: ID50 (the source's name).

Usually inhibition in vivo stands for the share of the control response that was lost under treatment. For `CC(=O)C1=C(O)/C(=C(\C)Nc2ccc(N(C)C)cc2)C(=O)OC1=O`, the inhibition in vivo at 100 mg/kg in assay [1] was 11%.
Turning to `CC(=O)Nc1cccc(N/C(C)=C2\C(=O)OC(=O)C(C(C)=O)=C2O)c1`, in assay [2], the inhibition in vivo at 0.25 mg/kg amounted to 65%. Also, the inhibition in vivo at 25 mg/kg in [3] turned out to be 53%.
Regarding `CC(=O)C1=C(O)/C(=C(\C)Nc2ccc(O)c(N)c2)C(=O)OC1=O.Cl`, the inhibition in vivo at 0.7 mg/kg in assay [4] turned out to be 50%. The “inhibition (INH)” value is 40% in assay [5]; 26% in assay [6]; 66% in assay [7]; 56% in [9]; 1% in [10]; 49% in [11]. Moreover, the “inhibition (INH)” value in assay [12] is -24%; in assay [14], 42%; in [15], 4%; in [16] it was 22%; in assay [18], 61%; in assay [19] it was 47%. Moreover, the results for the ID30 in [8] and in assay [17] were 1.3 ×10⁻⁵ M and 3.3 ×10⁻⁵ M, respectively. In assay [13], the Ratio is 1. The ED50 in [20] turned out to be 0.8 mg/kg.
With `CC(=O)C1=C(O)/C(=C(\C)Nc2ccc(N)c(O)c2)C(=O)OC1=O`, the inhibition in vivo at 3.4 mg/kg in assay [21] is 50%. Besides, in [3], the inhibition in vivo at 25 mg/kg stood at 40%.
Consider `CC(=O)Nc1cc(N/C(C)=C2\C(=O)OC(=O)C(C(C)=O)=C2O)ccc1O`, for which the “inhibition (INH)” value came out at 33% in [5]; 53% in assay [6]; 43% in assay [23]; 5% in assay [10]; 25% in assay [11]; 88% in [14]. For the same compound, the “inhibition (INH)” value in assay [24] was -11%; in assay [25], -32%; in assay [16] it was -31%; in [18], 76%; in assay [19], 86%. Moreover, the inhibition in vivo at 0.2 mg/kg in assay [22] was 50%. In assay [3], the inhibition in vivo at 25 mg/kg is 50%.
Turning to `CC(=O)C1=C(O)/C(=C(\C)Nc2cc(NC(=O)C(O)CO)cc(NC(=O)C(O)CO)c2)C(=O)OC1=O` (centres undefined), the Ratio in assay [26] is 1000. Further, the “inhibition (INH)” value in assay [7] is reported as 7%; in assay [9] it was 7%; in assay [10], -0.5%; in assay [12], -7%; in assay [15], -30%; in assay [16], -20%. The ED50 in [27] amounted to 0.0009 mg/kg; in [20], 2.9 mg/kg.

(Values after ChEMBL document CHEMBL3244146, “Pyranenamines: a new series of antiallergic compounds” (1979).)
